Experimental data reported in ChEMBL document CHEMBL1128459, “Characterization of potent and selective antagonists at postsynaptic 5-HT1A receptors in a series of N4-substituted arylpiperazines” (J Med Chem, 1995).

Tests used:
[1] = molecular target: T1, 5-hydroxytryptamine receptor 1A (Rattus norvegicus, UniProt P19327); assay: Binding affinity at 5-hydroxytryptamine 1A receptor
T1 sequence (P19327 whole entry): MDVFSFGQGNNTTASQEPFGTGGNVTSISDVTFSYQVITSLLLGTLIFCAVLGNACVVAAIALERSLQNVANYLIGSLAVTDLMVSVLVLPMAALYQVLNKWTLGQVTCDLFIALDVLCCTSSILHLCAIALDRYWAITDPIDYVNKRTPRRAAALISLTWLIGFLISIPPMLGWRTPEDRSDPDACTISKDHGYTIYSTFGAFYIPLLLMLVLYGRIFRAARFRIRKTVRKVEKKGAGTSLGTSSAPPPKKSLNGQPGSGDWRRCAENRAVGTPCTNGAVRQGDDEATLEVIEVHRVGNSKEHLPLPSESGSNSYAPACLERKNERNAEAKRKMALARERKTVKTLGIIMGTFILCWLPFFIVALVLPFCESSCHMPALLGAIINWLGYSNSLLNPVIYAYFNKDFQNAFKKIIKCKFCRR
Summary of the method: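 Rat hippocampal membranes (1/100 wt/vol) in 50 mM Tris pH 7.7 with 4 mM CaCl2, 0.1% ascorbic acid and pargyline. Membranes were spun at 25000g, preincubated 30 min at 37 °C and respun, then incubated with 0.4 nM [3H]-8-OH-DPAT for 30 min at 25 °C. 5-HT defined nonspecific binding, and samples were filtered on PEI-soaked GF/B. IC50 came from regression; pKi = −log[IC50/(1+[L]/Kd)].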

[2] = molecular target: 5-hydroxytryptamine receptor 1B (Rattus norvegicus, UniProt P28564); assay: Binding affinity at 5-hydroxytryptamine 1B receptor
Summary of the method: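 Rat frontal cortex membranes (1/40 wt/vol) were homogenized in 50 mM Tris pH 7.7 with pargyline, 4 mM CaCl2 and 0.1% ascorbic acid, then preincubated for 30 min at 37 °C. Labelled with 2.0 nM [3H]-5-HT, with 100 nM 8-OH-DPAT and 100 nM mesulergine masking 5-HT1A/5-HT2A sites; 5-CT defined nonspecific binding.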

D(2) dopamine receptor = D(2) dopamine receptor (Rattus norvegicus, UniProt P61169); assay: In vitro binding affinity towards dopamine D2 receptor in rat striatum was determined using [3H]-spiperone as radioligand; format: tissue-based
Summary of the method: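 Rat striatal membranes (1/300 wt/vol), no preincubation, in 50 mM Tris pH 7.4 with CaCl2, ascorbic acid, 5 mM KCl, 1 mM MgCl2 and 120 mM NaCl. Ligand 0.2 nM [3H]spiperone, with 100 nM ketanserin masking 5-HT2A sites; raclopride defined nonspecific binding. Incubation 30 min at 37 °C, then filtration. pKi derived from regression-based IC50.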

Rattus norvegicus [3] = assay: Compound after subcutaneous administration was evaluated for antagonist activity against hypothermia induced by 8-hydroxy -DPAT in rat; format: functional; conditions: sc, read-out: ID50 (the source's name)
Summary of the method: (§1)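 Male Wistar rats (200-220 g) had rectal temperature taken, then received the test drug sc in distilled water (1.0 mL/kg). After 30 min they got 8-OH-DPAT 0.16 mg/kg sc, and temperature was remeasured 30 min later. Change from basal was scored.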

Rattus norvegicus [4] = assay: Minimum effective agonist dose administered subcutaneously; format: functional; conditions: sc, read-out: MED
Summary of the method: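 Male Wistar rats (200-220 g) were given the test drug alone sc in water (1.0 mL/kg), with vehicle reinjected at 30 min. Rectal temperature change from basal was measured 60 min after the first injection. MED for hypothermia was set against vehicle by ANOVA with Dunnett's test, P < 0.05.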

Rattus norvegicus [5] = assay: Minimum effective antagonist dose administered subcutaneously; format: functional; conditions: sc, read-out: MED; summary of the method: as §1
Rattus norvegicus [6] = species on record: Rattus norvegicus; assay: Maximum agonist effect (% effect) expressed relative to 8-hydroxy-DPAT (100%); format: functional
Summary of the method: (§2)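 In the rat rectal-temperature model (sc dosing, 8-OH-DPAT 0.16 mg/kg sc for antagonism), the maximal percentage of induced hypothermia (agonist) and of block of 8-OH-DPAT hypothermia (antagonist) was recorded. Each value is given with the dose at which it was reached.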

Rattus norvegicus [7] = species on record: Rattus norvegicus; assay: Maximum antagonist effect (% effect) expressed relative to 8-hydroxy-DPAT (100%); format: functional; summary of the method: as §2
[8] = Ratio of MED (agonist) to that of MED (antagonist) values.; format: functional
Summary of the method: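 The MED for inducing hypothermia alone was divided by the MED for blocking 8-OH-DPAT (0.16 mg/kg sc) hypothermia. Both MEDs came from sc dosing in male Wistar rats and were tested against vehicle by ANOVA with Dunnett's test, P < 0.05.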

[9] = molecular target: Serotonin 1a (5-HT1a) receptor/Adrenergic receptor alpha-1 (Rattus norvegicus) (UniProt P15823+P23944+P43140+P19327); assay: Ki ratio measured as the Ki values of alpha-1 adrenergic receptor to that of 5-hydroxytryptamine 1A receptor; format: protein assay
[10] = molecular target: T2, Adrenergic receptor alpha-1 (Rattus norvegicus, UniProt P15823+P23944+P43140); assay: In vitro binding affinity towards Alpha-1 adrenergic receptor in rat cortex was determined using [3H]prazosin as radioligand
T2 sequence (P15823 whole entry): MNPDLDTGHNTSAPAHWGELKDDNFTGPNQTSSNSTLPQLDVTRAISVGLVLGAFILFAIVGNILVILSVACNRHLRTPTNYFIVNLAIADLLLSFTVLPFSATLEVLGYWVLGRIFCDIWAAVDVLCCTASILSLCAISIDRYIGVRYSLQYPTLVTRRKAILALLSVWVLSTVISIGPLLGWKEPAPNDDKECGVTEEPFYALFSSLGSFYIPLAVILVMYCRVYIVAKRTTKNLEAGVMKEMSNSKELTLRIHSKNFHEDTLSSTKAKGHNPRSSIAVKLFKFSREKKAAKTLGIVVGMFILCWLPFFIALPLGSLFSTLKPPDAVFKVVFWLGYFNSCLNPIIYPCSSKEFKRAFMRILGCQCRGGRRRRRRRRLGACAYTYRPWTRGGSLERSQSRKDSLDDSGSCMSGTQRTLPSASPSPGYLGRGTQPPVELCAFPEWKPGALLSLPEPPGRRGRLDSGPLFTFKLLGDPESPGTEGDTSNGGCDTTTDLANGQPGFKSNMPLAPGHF
T2 sequence (P23944 whole entry): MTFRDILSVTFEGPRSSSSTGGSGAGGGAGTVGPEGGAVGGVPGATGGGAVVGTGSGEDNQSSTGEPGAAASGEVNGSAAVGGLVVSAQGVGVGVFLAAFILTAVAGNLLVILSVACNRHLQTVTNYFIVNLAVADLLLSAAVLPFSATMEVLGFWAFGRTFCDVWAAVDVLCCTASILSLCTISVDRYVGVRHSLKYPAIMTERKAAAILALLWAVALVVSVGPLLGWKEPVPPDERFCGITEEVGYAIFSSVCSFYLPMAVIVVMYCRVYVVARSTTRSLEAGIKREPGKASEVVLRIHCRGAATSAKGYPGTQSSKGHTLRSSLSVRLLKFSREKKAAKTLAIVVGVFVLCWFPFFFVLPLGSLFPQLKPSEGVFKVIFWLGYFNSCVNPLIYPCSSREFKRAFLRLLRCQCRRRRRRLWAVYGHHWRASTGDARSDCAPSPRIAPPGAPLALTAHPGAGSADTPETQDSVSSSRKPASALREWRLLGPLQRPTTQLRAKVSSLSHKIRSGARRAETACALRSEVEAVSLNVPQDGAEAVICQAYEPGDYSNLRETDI
T2 sequence (P43140 whole entry): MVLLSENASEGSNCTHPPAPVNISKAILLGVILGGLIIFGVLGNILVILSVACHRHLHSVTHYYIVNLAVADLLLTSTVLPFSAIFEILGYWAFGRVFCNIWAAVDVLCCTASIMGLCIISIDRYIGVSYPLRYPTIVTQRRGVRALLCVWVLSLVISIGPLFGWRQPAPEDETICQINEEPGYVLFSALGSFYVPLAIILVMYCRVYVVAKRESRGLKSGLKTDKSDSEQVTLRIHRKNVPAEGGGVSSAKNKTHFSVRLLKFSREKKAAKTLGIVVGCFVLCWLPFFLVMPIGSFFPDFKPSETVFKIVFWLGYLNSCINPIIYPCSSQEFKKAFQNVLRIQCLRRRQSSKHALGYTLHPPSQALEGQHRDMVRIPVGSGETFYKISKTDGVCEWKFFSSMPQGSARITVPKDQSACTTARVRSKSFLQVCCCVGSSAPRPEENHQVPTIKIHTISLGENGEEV
Summary of the method: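 Rat frontal cortex membranes (1/80 wt/vol), no preincubation, in 50 mM Tris pH 7.6 with 4 mM CaCl2 and 0.1% ascorbic acid. Ligand 0.2 nM [3H]prazosin, with phentolamine for nonspecific binding. Incubation 60 min at 25 °C, then filtration. IC50 obtained by regression and converted to pKi with radioligand Kd from saturation experiments.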

[11] = molecular target: D(2) dopamine receptor (Rattus norvegicus) (UniProt P61169)
[12] = molecular target: D(2) dopamine receptor (Rattus norvegicus) (UniProt P61169); assay: Inhibitory activity against methyl-phenidate-induced gnawing at dopamine D2 receptor in rat
Summary of the method: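 Male Wistar rats (200-220 g) received the test drug sc in water (1.0 mL/kg), then methylphenidate 40.0 mg/kg ip 30 min later. Observation began 30 min after that. Gnawing bouts were counted in 10 s per minute (maximum 10) by a blinded observer.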

Sequence of D(2) dopamine receptor (Rattus norvegicus) (P61169 whole entry): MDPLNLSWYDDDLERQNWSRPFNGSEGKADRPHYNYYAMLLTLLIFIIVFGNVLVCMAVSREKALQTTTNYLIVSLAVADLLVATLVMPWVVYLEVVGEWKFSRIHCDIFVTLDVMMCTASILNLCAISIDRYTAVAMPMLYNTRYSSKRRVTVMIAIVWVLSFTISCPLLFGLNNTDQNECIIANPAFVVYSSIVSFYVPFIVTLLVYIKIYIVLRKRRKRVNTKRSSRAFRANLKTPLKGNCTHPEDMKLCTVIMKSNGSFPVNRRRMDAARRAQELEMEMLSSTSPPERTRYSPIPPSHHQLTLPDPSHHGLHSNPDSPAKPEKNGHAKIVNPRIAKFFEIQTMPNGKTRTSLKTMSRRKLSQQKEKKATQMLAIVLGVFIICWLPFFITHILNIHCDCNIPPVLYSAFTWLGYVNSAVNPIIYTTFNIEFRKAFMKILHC
Sequence of 5-hydroxytryptamine receptor 1B (P28564 whole entry): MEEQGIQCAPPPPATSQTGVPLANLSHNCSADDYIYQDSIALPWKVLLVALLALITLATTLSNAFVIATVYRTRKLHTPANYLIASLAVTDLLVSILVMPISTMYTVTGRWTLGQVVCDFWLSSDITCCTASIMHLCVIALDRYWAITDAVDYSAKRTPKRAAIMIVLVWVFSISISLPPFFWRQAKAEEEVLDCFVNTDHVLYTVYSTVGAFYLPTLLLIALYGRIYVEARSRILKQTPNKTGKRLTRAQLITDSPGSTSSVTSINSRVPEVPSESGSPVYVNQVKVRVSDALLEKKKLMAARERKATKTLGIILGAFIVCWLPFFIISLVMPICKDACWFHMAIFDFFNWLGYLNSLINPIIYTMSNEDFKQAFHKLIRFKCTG
Sequence of D(2) dopamine receptor (P61169 whole entry): as the sequence (P61169 whole entry) above

Row | Structure (SMILES) | Ki [1] [nM] | Ki [2] [nM] | Ki (D(2) dopamine receptor) [nM] | ED50 (Rattus norvegicus [3]) [mg/kg] | minimal effective dose (Rattus norvegicus [4]) [mg/kg] | minimal effective dose (Rattus norvegicus [5]) [mg/kg] | Max effect (Rattus norvegicus [6]) [%] | Max effect (Rattus norvegicus [7]) [%] | Ratio [8] | Ki ratio [9] | Log Ki [10] | ID50 [11] [mg/kg] | ID50 [12] [mg/kg]
1 | COc1cc2c(cc1OC)C(CCN1CCN(c3cccc4c3OCCO4)CC1)CC2 (stereo unspecified) | 1.58 | 676 | 132 | 0.86 | > 40 | 2.5 | 12 | 84 | > 16 | 9.8 | -7.81 | 40 | –
2 | Clc1cccc2c1CC2CN1CCN(c2cccc3c2OCCO3)CC1 (stereo unspecified) | 3.98 | 550 | – | 0.8 | 40 | 0.63 | 0 | 100 | 63.5 | – | – | – | > 40
